≈ marks a conversion by molar mass, not a printed value.
Columns and labels:
[1] = test system: Staphylococcus aureus; assay: Antibacterial activity against Staphylococcus aureus ATCC 6538 after 24 hrs by micro dilution method; format: functional; settings: ATCC 6538, 24 h
How it was run: (§1)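 Microdilution MIC in 96-well plates. Bacterial suspensions adjusted in sterile saline to 1.0 × 10^5 CFU/ml, giving 1.0 × 10^4 cfu per well in LB broth. Compounds tested at up to 1 mg/ml. Plates incubated 24 h. MIC taken as the lowest concentration with no visible growth under a binocular microscope. OD at 655 nm was also read against a blank and the positive control. Streptomycin and ampicillin were the positive controls.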

[2] = test system: Bacillus cereus; assay: Antibacterial activity against Bacillus cereus clinical isolate after 24 hrs by micro dilution method; format: functional; how it was run: as §1
[3] = test system: Micrococcus flavus; assay: Antibacterial activity against Micrococcus flavus ATCC 10240 after 24 hrs by micro dilution method; format: functional; settings: ATCC 10240, 24 h; how it was run: as §1
[4] = test system: Listeria monocytogenes; assay: Antibacterial activity against Listeria monocytogenes NCTC 7973 after 24 hrs by micro dilution method; format: functional; settings: NCTC 7973, 24 h; how it was run: as §1
[5] = test system: Pseudomonas aeruginosa; assay: Antibacterial activity against Pseudomonas aeruginosa ATCC 27853 after 24 hrs by micro dilution method; format: functional; settings: ATCC 27853, 24 h; how it was run: as §1
[6] = test system: Enterobacter cloacae; assay: Antibacterial activity against Enterobacter cloacae human isolate after 24 hrs by micro dilution method; format: functional; how it was run: as §1
[7] = test system: Salmonella typhimurium; assay: Antibacterial activity against Salmonella Typhimurium ATCC 13311 after 24 hrs by micro dilution method; format: functional, Salmonella enterica subsp. enterica serovar Typhimurium; settings: Salmonella enterica, ATCC 13311, 24 h; how it was run: as §1
[8] = test system: Escherichia coli; assay: Antibacterial activity against Escherichia coli ATCC 35210 after 24 hrs by micro dilution method; format: functional; settings: ATCC 35210, 24 h; how it was run: as §1
[9] = test system: Staphylococcus aureus; assay: Antibacterial activity against Staphylococcus aureus ATCC 6538 treated for 24 hrs followed by sub-cultivated for 72 hrs by micro dilution method; format: functional
How it was run: (§2)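 2 µl from each well was serially subcultured into 100 µl fresh broth per well and incubated a further 72 h. MBC is the lowest concentration with no visible growth, taken as 99.5% killing of the original inoculum. Streptomycin and ampicillin were the positive controls.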

[10] = test system: Bacillus cereus; assay: Antibacterial activity against Bacillus cereus clinical isolate treated for 24 hrs followed by sub-cultivated for 72 hrs by micro dilution method; format: functional; how it was run: as §2
[11] = test system: Micrococcus flavus; assay: Antibacterial activity against Micrococcus flavus ATCC 10240 treated for 24 hrs followed by sub-cultivated for 72 hrs by micro dilution method; format: functional; how it was run: as §2
[12] = test system: Listeria monocytogenes; assay: Antibacterial activity against Listeria monocytogenes NCTC 7973 treated for 24 hrs followed by sub-cultivated for 72 hrs by micro dilution method; format: functional; how it was run: as §2
[13] = test system: Pseudomonas aeruginosa; assay: Antibacterial activity against Pseudomonas aeruginosa ATCC 27853 treated for 24 hrs followed by sub-cultivated for 72 hrs by micro dilution method; format: functional; how it was run: as §2
[14] = test system: Enterobacter cloacae; assay: Antibacterial activity against Enterobacter cloacae human isolate treated for 24 hrs followed by sub-cultivated for 72 hrs by micro dilution method; format: functional; how it was run: as §2
[15] = test system: Salmonella typhimurium; assay: Antibacterial activity against Salmonella Typhimurium ATCC 13311 treated for 24 hrs followed by sub-cultivated for 72 hrs by micro dilution method; format: functional, Salmonella enterica subsp. enterica serovar Typhimurium; settings: Salmonella enterica; how it was run: as §2
[16] = test system: Escherichia coli; assay: Antibacterial activity against Escherichia coli ATCC 35210 treated for 24 hrs followed by sub-cultivated for 72 hrs by micro dilution method; format: functional; how it was run: as §2
[17] = test system: Talaromyces funiculosus; assay: Antifungal activity against Penicillium funiculosum ATCC 36839 after 72 hrs by serial dilution method; format: functional; settings: ATCC 36839, 72 h
How it was run: (§3)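 Modified microdilution MIC. Spores were washed from malt agar cultures with sterile 0.85% saline containing 0.1% Tween 80 and adjusted to about 1.0 × 10^5 per 100 µl well in malt broth. Compounds were dissolved in DMSO (1 mg/ml). Plates incubated 72 h at 28 °C. MIC is the lowest concentration with no visible growth under a binocular microscope. Bifonazole and ketoconazole were the references.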

[18] = test system: Penicillium ochrochloron; assay: Antifungal activity against Penicillium ochrochloron ATCC 9112 after 72 hrs by serial dilution method; format: functional; settings: ATCC 9112, 72 h; how it was run: as §3
[19] = test system: Trichoderma viride; assay: Antifungal activity against Trichoderma viride IAM 5061 after 72 hrs by serial dilution method; format: functional; settings: IAM 5061, 72 h; how it was run: as §3
[20] = test system: Aspergillus fumigatus; assay: Antifungal activity against Aspergillus fumigatus human isolate after 72 hrs by serial dilution method; format: functional; how it was run: as §3
[21] = test system: Aspergillus niger; assay: Antifungal activity against Aspergillus niger ATCC 6275 after 72 hrs by serial dilution method; format: functional; settings: ATCC 6275, 72 h; how it was run: as §3
[22] = test system: Aspergillus flavus; assay: Antifungal activity against Aspergillus flavus ATCC 9643 after 72 hrs by serial dilution method; format: functional; settings: ATCC 9643, 72 h; how it was run: as §3
[23] = test system: Aspergillus versicolor; assay: Antifungal activity against Aspergillus versicolor ATCC 11730 after 72 hrs by serial dilution method; format: functional; settings: ATCC 11730, 72 h; how it was run: as §3
[24] = test system: Fulvia fulva; assay: Antifungal activity against Fulvia fulva after 72 hrs by serial dilution method; format: functional; how it was run: as §3
[25] = test system: Talaromyces funiculosus; assay: Antifungal activity against Penicillium funiculosum ATCC 36839 treated for 72 hrs followed by sub-cultivated for 5 days by serial dilution method; format: functional
How it was run: (§4)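 MFC obtained after the 72 h, 28 °C malt-broth microdilution (spore inoculum about 1.0 × 10^5 per well, compounds from 1 mg/ml DMSO). 2 µl was serially subcultured into 100 µl broth per well and incubated a further 5 days at 28 °C. MFC is the lowest concentration with no visible growth, taken as 99.5% killing of the original inoculum.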

[26] = test system: Penicillium ochrochloron; assay: Antifungal activity against Penicillium ochrochloron ATCC 9112 treated for 72 hrs followed by sub-cultivated for 5 days by serial dilution method; format: functional; how it was run: as §4
[27] = test system: Trichoderma viride; assay: Antifungal activity against Trichoderma viride IAM 5061 treated for 72 hrs followed by sub-cultivated for 5 days by serial dilution method; format: functional; how it was run: as §4
[28] = test system: Aspergillus fumigatus; assay: Antifungal activity against Aspergillus fumigatus human isolate treated for 72 hrs followed by sub-cultivated for 5 days by serial dilution method; format: functional; how it was run: as §4
[29] = test system: Aspergillus niger; assay: Antifungal activity against Aspergillus niger ATCC 6275 treated for 72 hrs followed by sub-cultivated for 5 days by serial dilution method; format: functional; how it was run: as §4
[30] = test system: Aspergillus flavus; assay: Antifungal activity against Aspergillus flavus ATCC 9643 treated for 72 hrs followed by sub-cultivated for 5 days by serial dilution method; format: functional; how it was run: as §4
[31] = test system: Aspergillus versicolor; assay: Antifungal activity against Aspergillus versicolor ATCC 11730 treated for 72 hrs followed by sub-cultivated for 5 days by serial dilution method; format: functional; how it was run: as §4
[32] = test system: Fulvia fulva; assay: Antifungal activity against Fulvia fulva treated for 72 hrs followed by sub-cultivated for 5 days by serial dilution method; format: functional; how it was run: as §4

SMILES | MIC [1] | MIC [2] | MIC [3] | MIC [4] | MIC [5] | MIC [6] | MIC [7] | MIC [8] | MBC [9] | MBC [10] | MBC [11] | MBC [12] | MBC [13] | MBC [14] | MBC [15] | MBC [16] | MIC [17] | MIC [18] | MIC [19] | MIC [20] | further results
COc1cc(Cc2n[nH]c(=S)n2C)c(S(=O)(=O)N(C)C)cc1OC | 270 µM (≈ 101 µg/mL) | 270 µM (≈ 101 µg/mL) | 270 µM (≈ 101 µg/mL) | 270 µM (≈ 101 µg/mL) | 540 µM (≈ 201 µg/mL) | 270 µM (≈ 101 µg/mL) | 270 µM (≈ 101 µg/mL) | 540 µM (≈ 201 µg/mL) | 540 µM (≈ 201 µg/mL) | 540 µM (≈ 201 µg/mL) | 540 µM (≈ 201 µg/mL) | 270 µM (≈ 101 µg/mL) | 540 µM (≈ 201 µg/mL) | 270 µM (≈ 101 µg/mL) | 270 µM (≈ 101 µg/mL) | 540 µM (≈ 201 µg/mL) | 140 µM (≈ 52.1 µg/mL) | 140 µM (≈ 52.1 µg/mL) | 70 µM (≈ 26.1 µg/mL) | 140 µM (≈ 52.1 µg/mL) | MIC [21]: 70 µM (≈ 26.1 µg/mL); MIC [22]: 70 µM (≈ 26.1 µg/mL); MIC [23]: 140 µM (≈ 52.1 µg/mL); MIC [24]: 70 µM (≈ 26.1 µg/mL); MFC [25]: 270 µM (≈ 101 µg/mL); MFC [26]: 270 µM (≈ 101 µg/mL); MFC [27]: 140 µM (≈ 52.1 µg/mL); MFC [28]: 270 µM (≈ 101 µg/mL); MFC [29]: 140 µM (≈ 52.1 µg/mL); MFC [30]: 140 µM (≈ 52.1 µg/mL); MFC [31]: 270 µM (≈ 101 µg/mL); MFC [32]: 140 µM (≈ 52.1 µg/mL)
CCn1c(Cc2cc(OC)c(OC)cc2S(=O)(=O)N(C)C)n[nH]c1=S | 260 µM (≈ 100 µg/mL) | 520 µM (≈ 201 µg/mL) | 260 µM (≈ 100 µg/mL) | 260 µM (≈ 100 µg/mL) | 260 µM (≈ 100 µg/mL) | 260 µM (≈ 100 µg/mL) | 260 µM (≈ 100 µg/mL) | 260 µM (≈ 100 µg/mL) | 520 µM (≈ 201 µg/mL) | 520 µM (≈ 201 µg/mL) | 520 µM (≈ 201 µg/mL) | 520 µM (≈ 201 µg/mL) | 260 µM (≈ 100 µg/mL) | 520 µM (≈ 201 µg/mL) | 260 µM (≈ 100 µg/mL) | 520 µM (≈ 201 µg/mL) | 130 µM (≈ 50.2 µg/mL) | 130 µM (≈ 50.2 µg/mL) | 70 µM (≈ 27.1 µg/mL) | 130 µM (≈ 50.2 µg/mL) | MIC [21]: 70 µM (≈ 27.1 µg/mL); MIC [22]: 70 µM (≈ 27.1 µg/mL); MIC [23]: 130 µM (≈ 50.2 µg/mL); MIC [24]: 70 µM (≈ 27.1 µg/mL); MFC [25]: 260 µM (≈ 100 µg/mL); MFC [26]: 260 µM (≈ 100 µg/mL); MFC [27]: 130 µM (≈ 50.2 µg/mL); MFC [28]: 260 µM (≈ 100 µg/mL); MFC [29]: 130 µM (≈ 50.2 µg/mL); MFC [30]: 260 µM (≈ 100 µg/mL); MFC [31]: 260 µM (≈ 100 µg/mL); MFC [32]: 70 µM (≈ 27.1 µg/mL)

Reference: ChEMBL document CHEMBL1944580, “Synthesis of novel sulfonamide-1,2,4-triazoles, 1,3,4-thiadiazoles and 1,3,4-oxadiazoles, as potential antibacterial and antifungal agents. Biological evaluation and conformational analysis studies” (2012)
